From PubChem BioAssay
UPR CHOP act: apoptotic UPR (CHOP) activation | CHO-CHOP luciferase reporter, luminescence; percent of tunicamycin response over DMSO baseline | activation, % at 10 µM | hit rate 0.34% among 330,000;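 active = at 10 µM dose, activation of 40% or more, normalized to positive control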
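System: CHO-CHOP luciferase reporter cell line | Buffer or medium: F12 medium containing 10% fetal bovine serum | Doses: One dose, 10 µM in 0.5% DMSO | Times: 6 h compound exposure at 37 °C after overnight seeding | Signal: Luciferase luminescence | Read-out: % activation vs tunicamycin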
Dynein cargo inh: dynein cargo transport inhibition; z-score, hits read low; hit rate 0.47% among 220,000; 3617.4 mouse cells, GR-EGFP nuclear translocation imaging; test concentration mostly 20 µM; stimulated with dexamethasone, 1 µM; hits give low values;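 active = plate z-score of nuclear minus cytoplasmic receptor signal below a set negative limit, without overly bright fluorescence or cell loss, cut at about -3.5 in these data, passing the limit was not always enough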;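 also: z-score of nuclear minus cytoplasmic ring GR-EGFP intensity difference per well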
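Also added: dexamethasone, 1.0 µM final. Medium: tet-free, stripped-serum medium. Detection: fixed, Hoechst-stained cells imaged at 10x for EGFP. Read-out: nuclear-to-cytoplasmic GR-EGFP distribution per well. Times: induction 48 h, compound 1 h, agonist 30 min.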
XBP1 UPR activ: activators of adaptive arm of unfolded protein response (XBP1); CHO-XBP1 luciferase reporter, IRE1-XBP1 UPR activation, luminescence; percent of tunicamycin response, DMSO as zero; activation, % at 20 µM; hit rate 0.33% among 330,000; AID 463104;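 active = versus positive control, 20 µM dose yields 30% or more activation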
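Material: CHO cell line with stable XBP1 luciferase reporter; buffer or medium: F12 medium containing 10% fetal bovine serum; compound: single point, 20 µM final compound, 1% DMSO; incubation: 6 h treatment, 37 °C; measured by: glow luminescence from Steady-Glo reagent; evaluation: activation, % of tunicamycin; control set: tunicamycin high, DMSO low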
Mdm2-MdmX inh: inhibitors of human Mdm2/MdmX interaction; SaOS-2 split-luciferase Mdm2/MdmX complementation, luminescence; inhibition, % at 8 µM; hit rate 3% among 330,000;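 active = inhibition of at least 50% at 8 µM in the primary screen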
Mdm2 ligase inh: inhibitors of human Mdm2 E3 ubiquitin ligase; signal enhancement, % at 5 µM; cell-based MDM2 ubiquitination luciferase reporter, 2 h; 0 = plate control, 100 = twice control, blank-subtracted; hit rate 0.11% among 210,000;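 active = signal enhancement of 30% or more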;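 also: luminescence tracks abundance of the self-degrading MDM2-luciferase fusion protein; higher signal means inhibition of MDM2 E3 ligase activity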
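system = mammalian cells stably expressing self-ubiquitinating, self-degrading MDM2 E3–luciferase fusion | quantity = 2000 cells per well seeded | incubation = 4 h cell settling then 2 h compound exposure, 37 °C | signal = SteadyLite luminescence, 15 min reagent step | benchmarks = plate control and blank wells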
B2AR ag: agonists of human beta-2 adrenergic receptor inducing internalization | Am2.2-beta2AR cells, FAP receptor internalization, flow cytometry | hit rate 0.43% among 340,000 | P07550 | AID 504454 | response, % (concentration not given with the values);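 active = response above a set limit, near 3 SD of response in nonfluorescent compounds, cut at about 42% in these data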
Mdm2 MdmX conf: human Mdm2/MdmX binding inhibition, confirmed; luminescent assay; inhibition, % at 8 µM; hit rate 55% among 10,000; shares compounds with Mdm2-MdmX inh; in the data active = inhibition above about 40%
FLuc counter: counter-screen for Mdm2/MdmX inhibitors: full-length luciferase; inhibition, % at 8 µM; shares compounds with Mdm2-MdmX inh; hit rate 77% among 6,200; SaOS-2 full-length luciferase counterscreen, luminescence;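 active = mean inhibition at 8 µM reaching about 37%, which flags the compound as non-specific, limit read from the data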;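 also: p53-null SaOS-2 cells with luciferase driven by a doxycycline-inducible promoter; compound on cells about two nights before reading with doxycycline added after day one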
Numbers stand for hits. In the library only some 3.7% were active in any assay of this set; here they are far more common.

How did Cc1sc2nc(-c3ccncc3)[nH]c(=O)c2c1-c1ccccc1 do in these assays?
UPR CHOP act: inactive; Dynein cargo inh: inactive; XBP1 UPR activ: inactive; Mdm2-MdmX inh: inactive; Mdm2 ligase inh: inactive

Results for O/N=C/c1ccc2cccc(OCc3ccccc3)c2n1 ?
UPR CHOP act: inactive; XBP1 UPR activ: inactive; Mdm2-MdmX inh: inactive; B2AR ag: inactive

Results for N#Cc1c([N+](=O)[O-])cc([N+](=O)[O-])cc1S(=O)(=O)Cc1ccccc1 ?
UPR CHOP act: inactive; XBP1 UPR activ: inactive; Mdm2-MdmX inh: 98; B2AR ag: 94; Mdm2 MdmX conf: 96; FLuc counter: inactive

How did O=C1CCC([N+](=O)[O-])C(c2ccc(-c3ccccc3)cc2)N1 (stereo unspecified) do in these assays?
UPR CHOP act: inactive; XBP1 UPR activ: inactive; Mdm2-MdmX inh: inactive; B2AR ag: inactive

What do the screens show for `Cc1cccc(COCC(Cc2ccccc2)N2CCN(C(=O)c3cc(Cl)cc(Cl)c3)CCC2=O)c1` (stereo unspecified)?
UPR CHOP act: inactive; Dynein cargo inh: inactive; XBP1 UPR activ: inactive; Mdm2-MdmX inh: 50; B2AR ag: inactive; Mdm2 MdmX conf: inactive

What do the screens show for `CC(/C=N\Nc1nnc2c(n1)[nH]c1c(C)cccc12)=C\c1ccco1`?
UPR CHOP act: inactive; Dynein cargo inh: inactive; XBP1 UPR activ: inactive; Mdm2-MdmX inh: 91; Mdm2 ligase inh: inactive; B2AR ag: inactive; Mdm2 MdmX conf: 40; FLuc counter: 57

How did Cc1ccc(CN2CC(C(=O)N(CC(C)C)c3c(N)n(Cc4ccccc4)c(=O)[nH]c3=O)CC2=O)cc1 (stereo unspecified) do in these assays?
B2AR ag: inactive

How did COc1ccc2[nH]c3c(c2c1)CCNC3=O do in these assays?
UPR CHOP act: inactive; XBP1 UPR activ: inactive; Mdm2-MdmX inh: 71; B2AR ag: inactive; Mdm2 MdmX conf: 48; FLuc counter: inactive

Results for NC1=NC[C@H](Cc2ccccc2)N1CCCCC1CCCCC1 ?
UPR CHOP act: inactive; Dynein cargo inh: inactive; XBP1 UPR activ: inactive; Mdm2-MdmX inh: 78; Mdm2 ligase inh: inactive; B2AR ag: inactive; Mdm2 MdmX conf: inactive

What do the screens show for `CC1CCC(C(C)C)C(OCC(O)CNC(C)(C)C)C1` (stereo unspecified)?
UPR CHOP act: inactive; Dynein cargo inh: inactive; XBP1 UPR activ: inactive; Mdm2-MdmX inh: inactive; Mdm2 ligase inh: inactive; B2AR ag: inactive

Results for CCOC(=O)N1CCC(NC(=O)c2cnn3c(C(F)(F)F)cc(-c4cccc(OC)c4)nc23)CC1 ?
UPR CHOP act: inactive; XBP1 UPR activ: inactive; Mdm2-MdmX inh: 61; Mdm2 MdmX conf: inactive

What do the screens show for `COc1ccc(COc2cc(-c3cccc(OC)c3)nc3ccc(NC(=O)c4cccnc4)cc23)cc1`?
UPR CHOP act: inactive; Dynein cargo inh: inactive; XBP1 UPR activ: inactive; Mdm2-MdmX inh: 63.3; B2AR ag: inactive; Mdm2 MdmX conf: 55.1; FLuc counter: 69.3

Results for Cn1cc(CN2CCCC(C(=O)Nc3cccc(-c4cc5ccccc5[nH]4)c3)C2)cn1 (stereo unspecified) ?
UPR CHOP act: inactive; XBP1 UPR activ: inactive; Mdm2-MdmX inh: 60; B2AR ag: inactive; Mdm2 MdmX conf: inactive

How did COc1ccc(N=Nc2cc(C)ccc2O)cc1 do in these assays?
UPR CHOP act: inactive; Dynein cargo inh: inactive; XBP1 UPR activ: inactive; Mdm2-MdmX inh: inactive; Mdm2 ligase inh: inactive; B2AR ag: inactive

What do the screens show for `CN1CC(c2ccccn2)C2(SC(=S)N(Cc3ccccc3)C2=O)C12C(=O)Nc1ccccc12` (stereo unspecified)?
UPR CHOP act: inactive; Dynein cargo inh: inactive; XBP1 UPR activ: inactive; Mdm2-MdmX inh: inactive; Mdm2 ligase inh: inactive; B2AR ag: inactive

How did Oc1c(C(Nc2nccs2)c2ccc(C(F)(F)F)cc2)ccc2cccnc12 (stereo unspecified) do in these assays?
Dynein cargo inh: inactive; Mdm2 ligase inh: inactive; B2AR ag: inactive

Results for CC(Oc1ccccc1)C(=O)Nc1nc(-c2ccccn2)cs1 (stereo unspecified) ?
UPR CHOP act: inactive; XBP1 UPR activ: inactive; Mdm2-MdmX inh: 73.8; B2AR ag: inactive; Mdm2 MdmX conf: 74.9; FLuc counter: 42.8

How did COc1ccc(C(NC(C)=O)c2ccc3cccnc3c2O)c(OC)c1 (stereo unspecified) do in these assays?
UPR CHOP act: inactive; XBP1 UPR activ: inactive; Mdm2-MdmX inh: 73.7; Mdm2 ligase inh: inactive; B2AR ag: inactive; Mdm2 MdmX conf: 70.8; FLuc counter: inactive

How did Cc1cnc(C(=O)OCC(=O)Nc2c(Cl)cc(Cl)cc2Cl)cn1 do in these assays?
UPR CHOP act: inactive; XBP1 UPR activ: inactive; Mdm2-MdmX inh: inactive; B2AR ag: inactive

How did CCCCCCCn1c2c(c(=N)c3ccccc31)CCC2 do in these assays?
UPR CHOP act: inactive; Dynein cargo inh: inactive; XBP1 UPR activ: inactive; Mdm2-MdmX inh: 89; Mdm2 ligase inh: inactive; B2AR ag: inactive; Mdm2 MdmX conf: 71; FLuc counter: 37

How did CCn1nc([N+](=O)[O-])c(C(C#N)c2nc3ccccc3n2C)c(Cl)c1=O (stereo unspecified) do in these assays?
UPR CHOP act: inactive; Dynein cargo inh: inactive; XBP1 UPR activ: inactive; Mdm2-MdmX inh: inactive; Mdm2 ligase inh: inactive; B2AR ag: inactive

Results for O=C(OCC(=O)N1CCN(Cc2ccccc2)CC1)c1cc(Cl)ccc1[N+](=O)[O-] ?
UPR CHOP act: inactive; XBP1 UPR activ: inactive; Mdm2-MdmX inh: inactive; B2AR ag: inactive

Results for CCCn1c2c(c(=N)c3c1CCC3)CCC2 ?
UPR CHOP act: inactive; Dynein cargo inh: inactive; XBP1 UPR activ: inactive; Mdm2-MdmX inh: inactive; Mdm2 ligase inh: inactive; B2AR ag: inactive

Results for CCN1CCN(c2ccc(Nc3ccnc4ccccc34)cc2)CC1 ?
UPR CHOP act: inactive; XBP1 UPR activ: inactive; Mdm2-MdmX inh: 87; B2AR ag: inactive; Mdm2 MdmX conf: 84; FLuc counter: inactive

Results for N#CCC(=O)Nc1ccc(C(=O)OCC(=O)N(C2CCCCC2)C2CCCCC2)cc1 ?
UPR CHOP act: inactive; XBP1 UPR activ: inactive; Mdm2-MdmX inh: inactive; B2AR ag: inactive

Results for CCN1C(=O)/C(=C/C=C2/Sc3ccccc3N2CCO)SC1=S ?
UPR CHOP act: inactive; Dynein cargo inh: inactive; XBP1 UPR activ: inactive; Mdm2-MdmX inh: 69.7; Mdm2 ligase inh: inactive; B2AR ag: inactive; Mdm2 MdmX conf: inactive

What do the screens show for `COc1ccc(CCN=C(N)C(C)c2ccccc2)cc1OC` (stereo unspecified)?
UPR CHOP act: inactive; Dynein cargo inh: inactive; XBP1 UPR activ: inactive; Mdm2-MdmX inh: inactive; B2AR ag: inactive
